In ChEMBL document CHEMBL4406880, “Design, synthesis, and bioactivity of dihydropyrimidine derivatives as kinesin spindle protein inhibitors” (Bioorg Med Chem, 2019):

Assays:
Format in all cases: functional
SN12C [1] = assay: Growth inhibition of human SN12C cells assessed as cell viability at 1 uM incubated for 48 hrs by sulforhodamine B assay; settings: read-out: Activity
T47D = assay: Growth inhibition of human T47D cells assessed as cell viability at 0.001 uM incubated for 48 hrs by sulforhodamine B assay relative to control; settings: read-out: Activity
SK-OV-3 = assay: Growth inhibition of human SKOV3 cells assessed as cell viability at 100 uM incubated for 48 hrs by sulforhodamine B assay; settings: SK-OV-3, 48 h, read-out: Activity
A498 = assay: Growth inhibition of human A498 cells assessed as cell viability at 0.001 uM incubated for 48 hrs by sulforhodamine B assay relative to control; settings: A498, 48 h, read-out: Activity
EKVX = assay: Growth inhibition of human EKVX cells assessed as cell viability at 0.1 uM incubated for 48 hrs by sulforhodamine B assay; settings: read-out: Activity
NCI/ADR-RES = assay: Growth inhibition of human NCI/ADR-RES cells assessed as cell viability at 0.1 uM incubated for 48 hrs by sulforhodamine B assay; settings: read-out: Activity
SK-MEL-5 = assay: Growth inhibition of human SK-MEL-5 cells assessed as cell viability at 1 uM incubated for 48 hrs by sulforhodamine B assay; settings: SK-MEL-5, 48 h, read-out: Activity
OVCAR-8 = assay: Growth inhibition of human OVCAR8 cells assessed as cell viability at 1 uM incubated for 48 hrs by sulforhodamine B assay; settings: OVCAR-8, 48 h, read-out: Activity
SR [2] = assay: Growth inhibition of human SR cells assessed as cell viability at 0.001 uM incubated for 48 hrs by sulforhodamine B assay relative to control; settings: read-out: Activity
786-0 = assay: Growth inhibition of human 786-0 cells assessed as cell viability at 0.001 uM incubated for 48 hrs by sulforhodamine B assay relative to control; settings: 786-0, 48 h, read-out: Activity
SK-MEL-2 = assay: Growth inhibition of human SK-MEL-2 cells assessed as cell viability at 0.1 uM incubated for 48 hrs by sulforhodamine B assay; settings: SK-MEL-2, 48 h, read-out: Activity
HCT-116 = assay: Growth inhibition of human HCT116 cells assessed as cell viability at 1 uM incubated for 48 hrs by sulforhodamine B assay; settings: HCT-116, 48 h, read-out: Activity
NCI-H522 = assay: Growth inhibition of human NCI-H522 cells incubated for 48 hrs by sulforhodamine B assay; settings: NCI-H522, 48 h
Outline: (§1)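 NCI-60 five-dose SRB assay in RPMI 1640 with 5% FBS, 37 °C, 5% CO2. Compound given at five tenfold dilutions, 0.01–100 µM, for 48 h. Adherent cells fixed with TCA, suspension cells with 16% final TCA. Bound SRB read at 515 nm and growth calculated against time-zero and untreated controls. GI50 taken from dose–response curves as the concentration giving a 50% decrease in net cell growth.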

HT-29 = assay: Growth inhibition of human HT-29 cells assessed as cell viability at 100 uM incubated for 48 hrs by sulforhodamine B assay; settings: HT-29, 48 h, read-out: Activity
SNB-75 = assay: Induction of apoptosis in human SNB75 cells assessed as late apoptotic cells at 2 uM incubated for 24 hrs by annexin V FITC and propidium iodide based flow cytometry (reference value: 0.59 %)
NCI-H460 = assay: Growth inhibition of human NCI-H460 cells assessed as cell viability at 0.001 uM incubated for 48 hrs by sulforhodamine B assay relative to control; settings: NCI-H460, 48 h, read-out: Activity
Malme-3M = assay: Growth inhibition of human MALME-3M cells assessed as cell viability at 1 uM incubated for 48 hrs by sulforhodamine B assay; settings: read-out: Activity
SN12C [3] = assay: Growth inhibition of human SN12C cells assessed as cell viability at 100 uM incubated for 48 hrs by sulforhodamine B assay; settings: read-out: Activity
SF-268 = assay: Growth inhibition of human SF268 cells incubated for 48 hrs by sulforhodamine B assay; settings: SF-268, 48 h
Outline: (§2)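 NCI-60 five-dose SRB assay. Cells were exposed for 48 h to tenfold dilutions of 0.01, 0.1, 1, 10 and 100 µM, in RPMI 1640 with 5% FBS. Plates fixed with TCA at the time of drug addition served as the time-zero reference. GI50 is the concentration giving a 50% reduction in net growth. TGI is total growth inhibition. LC50 is a net 50% loss of the initial cells.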

M14 = assay: Growth inhibition of human M14 cells assessed as cell viability at 0.1 uM incubated for 48 hrs by sulforhodamine B assay; settings: M14, 48 h, read-out: Activity
HCC 2998 = assay: Growth inhibition of human HCC2998 cells assessed as cell viability at 0.1 uM incubated for 48 hrs by sulforhodamine B assay; settings: HCC 2998, 48 h, read-out: Activity
SR [4] = assay: Growth inhibition of human SR cells incubated for 48 hrs by sulforhodamine B assay; outline: as §2
A549 = assay: Growth inhibition of human A549/ATCC cells incubated for 48 hrs by sulforhodamine B assay; settings: A549, 48 h
Outline: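 NCI-60 five-dose mode: five tenfold dilutions (0.01, 0.1, 1, 10, 100 µM) are applied for 48 h to cells in RPMI 1640 with 5% FBS at 37 °C. Endpoint is TCA fixation with sulforhodamine B read at 515 nm. % growth comes from the 0 h and control absorbances. GI50 is the concentration giving a 50% reduction in net cell growth.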

MDA-MB-231 = assay: Growth inhibition of human MDA-MB-231 cells assessed as cell viability at 0.1 uM incubated for 48 hrs by sulforhodamine B assay; settings: MDA-MB-231, 48 h, read-out: Activity
KM12 = assay: Growth inhibition of human KM12 cells incubated for 48 hrs by sulforhodamine B assay; settings: KM12, 48 h; outline: as §1
SW-620 = assay: Growth inhibition of human SW620 cells assessed as cell viability at 1 uM incubated for 48 hrs by sulforhodamine B assay; settings: SW-620, 48 h, read-out: Activity
[5] = read-out: LC50 (the source's name)
[6] = read-out: pLC50 (the source's name) (converted)

CC1=C(C(=O)OCc2ccccc2)C(c2ccc3c(c2)OCO3)n2c(nc3ccccc32)N1 (racemic)
viability at 1 µM (SN12C [1]): 42% | viability at 0.001 µM (T47D): 82% | viability at 100 µM (SK-OV-3): 42% | viability at 0.001 µM (A498): 81% | viability at 0.1 µM (EKVX): 95% | viability at 0.1 µM (NCI/ADR-RES): 86% | viability at 1 µM (SK-MEL-5): 32% | viability at 1 µM (OVCAR-8): 38% | viability at 0.001 µM (SR [2]): 84% | viability at 0.001 µM (786-0): 94% | viability at 0.1 µM (SK-MEL-2): 101% | viability at 1 µM (HCT-116): 26% | GI50 (NCI-H522; read-out: GI50): 0.14 µM | CC50 (NCI-H522; [5]): > 100 µM | TGI (NCI-H522; read-out: TGI): 33.2 µM | GI50 (NCI-H522; read-out: pGI50 (converted)): 0.135 µM | CC50 (NCI-H522; [6]): > 100 µM | TGI (NCI-H522; read-out: pTGI (converted)): 33.1 µM | viability at 100 µM (HT-29): 5% | Activity (SNB-75): 15.12% | viability at 0.001 µM (NCI-H460): 98% | viability at 1 µM (Malme-3M): 30% | viability at 100 µM (SN12C [3]): 25% | GI50 (SF-268; read-out: GI50): 0.51 µM | LC50 (SF-268; read-out: LC50): > 100 µM | TGI (SF-268; read-out: TGI): > 100 µM | GI50 (SF-268; read-out: pGI50 (converted)): 0.513 µM | LC50 (SF-268; read-out: pLC50 (converted)): > 100 µM | TGI (SF-268; read-out: pTGI): > 100 µM | viability at 0.1 µM (M14): 90% | viability at 0.1 µM (HCC 2998): 96% | GI50 (SR [4]; read-out: GI50): 1.71 µM | CC50 (SR [4]; [5]): > 100 µM | TGI (SR [4]; read-out: TGI): > 100 µM | GI50 (SR [4]; read-out: pGI50 (converted)): 1.7 µM | CC50 (SR [4]; [6]): > 100 µM | TGI (SR [4]; read-out: pTGI): > 100 µM | GI50 (A549; read-out: GI50): 0.68 µM | CC50 (A549; [5]): > 100 µM | TGI (A549; read-out: TGI): > 100 µM | GI50 (A549; read-out: pGI50 (converted)): 0.676 µM | CC50 (A549; [6]): > 100 µM | TGI (A549; read-out: pTGI): > 100 µM | viability at 0.1 µM (MDA-MB-231): 98% | GI50 (KM12; read-out: GI50): 0.34 µM | LC50 (KM12; read-out: LC50): > 100 µM | TGI (KM12; read-out: TGI): > 100 µM | GI50 (KM12; read-out: pGI50 (converted)): 0.339 µM | LC50 (KM12; read-out: pLC50 (converted)): > 100 µM | TGI (KM12; read-out: pTGI): > 100 µM | viability at 1 µM (SW-620): 23%
